According to ChEMBL document CHEMBL1255283, “Comparative efficacies of rifaximin and vancomycin for treatment of Clostridium difficile-associated diarrhea and prevention of disease recurrence in hamsters” (2008):
Activity calls are given as the source filed them. No cut-off for these calls is given here.

Key:
Clostridioides difficile [1] = experiment: Antibacterial activity against Clostridium difficile VPI 10463 infected in golden syrian hamster assessed as survival of the […] at 100 mg/kg/day for 5 days measured after 7 days; format: functional
Procedure, shortened: (§1)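 Prevention design in hamsters (n = 10/group): clindamycin phosphate 10 mg/kg sc on day 0, oral gavage infection with C. difficile VPI 10463 on day 1. Rifaximin suspended in 0.1 M phosphate buffer pH 7.4 plus 4.5‰ SDS, given by gavage once daily from day 1 for 5 doses; vehicle and uninfected controls. Survivors sacrificed day 7. Weight change is % of initial body weight; non-survivors excluded.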

Clostridioides difficile [2] = experiment: Antibacterial activity against Clostridium difficile VPI 10463 infected in golden syrian hamster assessed as survival of the […] at 50 mg/kg/day for 5 days measured after 7 days; format: functional; procedure, shortened: as §1
Clostridioides difficile [3] = experiment: Antibacterial activity against Clostridium difficile VPI 10463 infected in golden syrian hamster assessed as body weight loss at 100 mg/kg/day for 5 days measured after 7 days relative to initial body weight; format: functional; procedure, shortened: as §1
Clostridioides difficile [4] = experiment: Antibacterial activity against Clostridium difficile VPI 10463 infected in golden syrian hamster assessed as body weight loss at 50 mg/kg/day for 5 days measured after 7 days relative to initial body weight; format: functional; procedure, shortened: as §1
Clostridioides difficile [5] = experiment: Antibacterial activity against Clostridium difficile VPI 10463 infected in golden syrian hamster assessed as body weight loss at 25 mg/kg/day for 5 days measured after 7 days relative to initial body weight; format: functional; procedure, shortened: as §1
Clostridioides difficile [6] = experiment: Antibacterial activity against Clostridium difficile VPI 10463 infected in golden syrian hamster assessed as survival of the […] at 100 mg/kg/day administered 24 hrs after infection for 5 days measured after 7 days; format: functional, organism-based
Procedure, shortened: (§2)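 Treatment design in hamsters (10/group per cohort): clindamycin phosphate 10 mg/kg sc on day 0, gavage infection with VPI 10463 on day 1. Oral rifaximin, suspended in phosphate buffer pH 7.4 with 4.5‰ SDS, given daily by gavage from day 2 for five doses. Survival read at day 7, with Kaplan-Meier and log-rank analysis.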

Clostridioides difficile [7] = experiment: Antibacterial activity against Clostridium difficile VPI 10463 infected in golden syrian hamster assessed as survival of the […] at 50 mg/kg/day administered 24 hrs after infection for 5 days measured after 7 days; format: functional, organism-based; procedure, shortened: as §2
Clostridioides difficile [8] = experiment: Antibacterial activity against Clostridium difficile VPI 10463 infected in golden syrian hamster assessed as survival of the […] at 100 mg/kg/day administered 24 hrs after infection for 5 days measured after 28 days; format: functional
Procedure, shortened: (§3)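 Relapse study: hamsters given clindamycin phosphate 10 mg/kg sc on day 0 and infected with VPI 10463 by gavage on day 1. Daily oral rifaximin by gavage in SDS/phosphate buffer vehicle on days 2–6. Animals followed about one month for recurrence, with Kaplan-Meier survival. Body weight tracked over time as % of initial weight.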

Clostridioides difficile [9] = experiment: Antibacterial activity against Clostridium difficile VPI 10463 infected in golden syrian hamster assessed as body weight gain at 100 mg/kg/day for 5 days relative to initial body weight; format: functional; procedure, shortened: as §3
Clostridioides difficile [10] = experiment: Antibacterial activity against Clostridium difficile VPI 10463 infected in golden syrian hamster assessed as survival of the […] at 50 mg/kg/day administered 24 hrs after infection for 5 days measured after 28 days; format: functional, organism-based; procedure, shortened: as §3
Clostridioides difficile [11] = experiment: Antibacterial activity against Clostridium difficile VPI 10463 infected in golden syrian hamster assessed as survival of the […] at 25 mg/kg/day administered 24 hrs after infection for 5 days measured after 28 days; format: functional, organism-based; procedure, shortened: as §3
Clostridioides difficile [12] = experiment: Antibacterial activity against Clostridium difficile VPI 10463 infected in golden syrian hamster assessed as survival of the […] at 25 mg/kg/day administered 24 hrs after infection for 5 days measured after 7 days; format: functional; procedure, shortened: as §2

Row | SMILES | survival at 100 mg/kg/day (Clostridioides difficile [1]) [%] | survival at 50 mg/kg/day (Clostridioides difficile [2]) [%] | Activity (Clostridioides difficile [3]) [%] | Activity (Clostridioides difficile [4]) [%] | Activity (Clostridioides difficile [5]) [%] | Activity (Clostridioides difficile [6]) | Activity (Clostridioides difficile [7]) | survival at 100 mg/kg/day (Clostridioides difficile [8]) [%] | Activity (Clostridioides difficile [9]) [%] | Activity (Clostridioides difficile [10]) | Activity (Clostridioides difficile [11]) | survival at 25 mg/kg/day (Clostridioides difficile [12]) [%]
1 | CO[C@H]1/C=C/O[C@@]2(C)Oc3c(C)c(O)c4c(O)c(c5c(nc6cc(C)ccn65)c4c3C2=O)NC(=O)/C(C)=C\C=C\[C@H](C)[C@H](O)[C@@H](C)[C@@H](O)[C@@H](C)[C@H](OC(C)=O)[C@@H]1C [RIFAXIMIN] | 80 | 70 | -8.1 | -7.9 | -8.4 | Active | Active | 100 | 16.7 | Active | Active | –
2 | CN[C@H](CC(C)C)C(=O)N[C@H]1C(=O)N[C@@H](CC(N)=O)C(=O)N[C@H]2C(=O)N[C@H]3C(=O)N[C@H](C(=O)N[C@H](C(=O)O)c4cc(O)cc(O)c4-c4cc3ccc4O)[C@H](O)c3ccc(c(Cl)c3)Oc3cc2cc(c3O[C@@H]2O[C@H](CO)[C@@H](O)[C@H](O)[C@H]2O[C@H]2C[C@](C)(N)[C@H](O)[C@H](C)O2)Oc2ccc(cc2Cl)[C@H]1O [VANCOMYCIN] | – | 70 | – | -6.6 | – | – | Active | 25 | – | Active | Active | 80
